B1: tRNA (parent)
chain: GUUCCGUUGGCGUAAUGGUAACGCGUCUCCCUCCUAAGGAGAAGACUGCGGGUUCGAGUCCCGUACGGAACG

Variants at the floor of the assay were thinned out.

In the series the parent is B1. The series is described as follows: yeast fitness relative to wild type (ratio to wild type); higher = fitter; tRNA-Arg(CCU), competitive growth, 37 C, YPD. Summed up:
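Gene amplicons from the start population and from each of six end populations were read by 100-nucleotide paired-end sequencing. Those end populations came from pooled Saccharomyces cerevisiae strains carrying tRNA-Arg(CCU) gene variants at the native locus, competed in YPD at 37°C for 24 hours. Fitness relative to wild type was worked out from changes in genotype frequencies. Genotypes needed ≥ 100 starting reads, and estimates < 0.5 were set to 0.5.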
Take U2A U19A A20C U26A A43G: the yeast fitness was at most 0.5.

Take U2A C5A U64G C66U: the yeast fitness was at most 0.5.

On to U2C C5A C29G G48A A69U, for which the yeast fitness was at most 0.5.

As for U2A C4U U8G C55G, the yeast fitness amounted to 0.513.

As for U2A C5G G41A A43U U54G A57U, the yeast fitness is at most 0.5.

Consider U2C C4A C11U C29U G67A A70U, for which the yeast fitness is at most 0.5.

On to U2A C5A G48C C55G C66A, for which the yeast fitness is at most 0.5.

For the variant U2A G23A C29G C49U, the yeast fitness amounted to 0.575.

Turning to U2A C11A G38C C60A C66U, the yeast fitness was at most 0.5.

With U2C A37G C49G A57U G68C A70G, the yeast fitness is at most 0.5.

For the variant U2A G38C A40C C49U, the yeast fitness was 0.527.

In the case of U2A C4G C55A C61G, the yeast fitness is at most 0.5.

With U2A U3A G63C, the yeast fitness was at most 0.5.

As to U2A U3C G18C A69U, the yeast fitness is at most 0.5.

Take U2A U13G U28A A36U G56A C62G U64G: the yeast fitness was at most 0.5.

For the variant U2A U19A A20C G25A U26A, the yeast fitness is at most 0.5.

For U2C A14G C29A C33G C66A, the yeast fitness is at most 0.5.

U2A C4A U13C C31A C49G A57G: the yeast fitness is at most 0.5.

For U2A U26C C55U, the yeast fitness was at most 0.5.

U2A U8C A15G: the yeast fitness amounted to 0.667.

U2A U3C G6A U26C G56A: the yeast fitness is at most 0.5.

As to U2A C31U A37U, the yeast fitness was at most 0.5.

For U2A U64C, the yeast fitness was determined as 0.938.

Regarding U2C A65G G68A A69C, the yeast fitness worked out at 0.563.

As to U2A C46U A65G, the yeast fitness was 0.592.

In the case of U2A C27U G67A, the yeast fitness turned out to be 0.531.

Take U2C A14G G18A C33U C34U G39C: the yeast fitness is at most 0.5.

Take U2A U19G A65U: the yeast fitness turned out to be 0.644.

For the variant U2C A20C G68A, the yeast fitness came to 0.614.

U2A C49U C62U: the yeast fitness is 0.522.

For the variant U2A C11U G17A U64G, the yeast fitness was at most 0.5.

In the case of U2A C4A U13C A42G C55G G67A, the yeast fitness was at most 0.5.

Consider U2A C31A, for which the yeast fitness came out at 0.815.

U2A C31U: the yeast fitness was 0.921.

As for U2A C31G, the yeast fitness was found to be 0.864.

Consider U2A U16C C30A A43C, for which the yeast fitness is at most 0.5.

As for U2A U16A C55G C60A, the yeast fitness was at most 0.5.

For the variant U2A G9A G23A C29G, the yeast fitness was at most 0.5.

U2A C31G A65G: the yeast fitness turned out to be 0.642.

U2C A40U: the yeast fitness turned out to be 1.05.

With U2A G6C U7C G12A C30A G44A C66A, the yeast fitness is at most 0.5.

Turning to U2A G9C U16G U32G U47A A57C C62U, the yeast fitness was at most 0.5.

On to U2C A20U G38C, for which the yeast fitness is at most 0.5.

As for U2A C4A U26C C31U G38A, the yeast fitness is at most 0.5.

In the case of U2C C5U U54C, the yeast fitness was at most 0.5.

Turning to U2A G6C U7C A15U U35C G41A C60A A65U A69G, the yeast fitness is at most 0.5.

Regarding U2A A42U G67C, the yeast fitness is at most 0.5.

Take U2A C30A: the yeast fitness is 0.819.

As to U2A U16C A45C, the yeast fitness amounted to 0.651.

Turning to U2C A40C G52C, the yeast fitness was 0.528.

Turning to U2A G38C, the yeast fitness came out at 0.635.

For the variant U2C A43U G44C, the yeast fitness was at most 0.5.

Turning to U2C A40U G50A, the yeast fitness came out at 0.571.

For U2A A40G A69U, the yeast fitness was 0.553.

U2A G25A A70U: the yeast fitness turned out to be 0.695.

On to U2A U7G A42G A45U G52A U64C A69U, for which the yeast fitness was at most 0.5.

Consider U2C A15U C30G C55U, for which the yeast fitness amounted to 0.666.

Take U2C C4U C33A G41C C60U A65U A69U: the yeast fitness is at most 0.5.

With U2A G9C G50A U64A, the yeast fitness was at most 0.5.

As to U2A U7C G41A A42C G50C A70G, the yeast fitness is at most 0.5.

With U2A C5A G68C, the yeast fitness is at most 0.5.

Consider U2A C4U U28A C30U, for which the yeast fitness was determined as 0.56.

Regarding U2A G9A U13A C24A, the yeast fitness is at most 0.5.

Consider U2C A15C C60A, for which the yeast fitness is at most 0.5.

With U2A G25A U32C, the yeast fitness amounted to 0.903.

For U2C A14U G18C C33G G52A, the yeast fitness was at most 0.5.

Take U2A C5U A42G C46G G56C C61A: the yeast fitness was at most 0.5.

For U2A G41A C66U, the yeast fitness is at most 0.5.

Consider U2A U16G C66G G68C, for which the yeast fitness was at most 0.5.

With U2A G41A, the yeast fitness worked out at 0.773.

U2C A14G G18A U32A A45C A69C: the yeast fitness is at most 0.5.

For the variant U2A U3C C4U C61A G67C, the yeast fitness worked out at 0.59.

With U2A G9A A37G G58A, the yeast fitness was at most 0.5.

Consider U2C A40G U54A, for which the yeast fitness is at most 0.5.

Take U2A G10A A20G U35C: the yeast fitness was at most 0.5.

Take U2A U3A G51A C61G: the yeast fitness stood at 0.513.

In the case of U2C A20U U28A, the yeast fitness was at most 0.5.

Take U2A C27A C34U: the yeast fitness was at most 0.5.

In the case of U2A G39C A70G, the yeast fitness is at most 0.5.

Turning to U2A C11G U19C, the yeast fitness was at most 0.5.

Turning to U2A C5U G6A G39C C60A, the yeast fitness is at most 0.5.

Take U2A G52A C61A: the yeast fitness was at most 0.5.

Turning to U2C A21U C30U, the yeast fitness was at most 0.5.

As to U2A C33U C34U G38A G51A C55A A65U, the yeast fitness was at most 0.5.

Consider U2A C30U A42G C60G C62G A65G C66U, for which the yeast fitness was at most 0.5.

Consider U2C C4A U8C G18C U35C G63A, for which the yeast fitness is at most 0.5.

Turning to U2A C4U A69U, the yeast fitness came to 0.787.

With U2A C5G U64A, the yeast fitness is at most 0.5.

Consider U2C C11A, for which the yeast fitness is at most 0.5.

As for U2C A40C G52C G67A, the yeast fitness was determined as 0.56.

U2A U13A U35G: the yeast fitness was at most 0.5.

As for U2A C5A C22G C24U G50C, the yeast fitness was at most 0.5.

With U2A G9A A70C, the yeast fitness turned out to be 0.568.

For U2A U28A A37C C66U, the yeast fitness is at most 0.5.

U2C A14G U47G: the yeast fitness was determined as 0.593.

Consider U2C A37U U53A, for which the yeast fitness was 0.727.

On to U2A G48A A57U A65U C66A, for which the yeast fitness is at most 0.5.

As for U2A C29G C34A C60G, the yeast fitness is at most 0.5.

For U2A C5G A40G, the yeast fitness stood at 0.564.

Turning to U2C C4U G25C C29U G68A, the yeast fitness is at most 0.5.

For the variant U2A U16G A43C U54G, the yeast fitness was at most 0.5.

As to U2A C61U A70G, the yeast fitness is 0.571.

U2C C5A: the yeast fitness was 0.845.

Consider U2A C5G G17C G56C A57G G68U, for which the yeast fitness was found to be 0.558.

For the variant U2C C11A C22G G41A A43C G51C C66U G67C, the yeast fitness was at most 0.5.

On to U2C C11A C22G G41A A43C G51C C66U G67U, for which the yeast fitness was 0.584.

As for U2A U7A U54A, the yeast fitness was at most 0.5.

For U2A U8A A42U G52C, the yeast fitness was at most 0.5.

On to U2A U16G C66A, for which the yeast fitness is 0.625.

In the case of U2A C24U, the yeast fitness was 0.95.

As for U2A C31G G39C A42G C49U C60G, the yeast fitness was at most 0.5.

On to U2A C5A U16C C30A, for which the yeast fitness was at most 0.5.

For the variant U2A C5U G39C C60A, the yeast fitness came out at 0.541.

For the variant U2A G6C G38A G68A, the yeast fitness was at most 0.5.

Regarding U2C C4U G25C C29U C66A, the yeast fitness was at most 0.5.

As for U2A U26C C33G A42C C49G G58C C62G, the yeast fitness was at most 0.5.

On to U2A U8A, for which the yeast fitness turned out to be 0.811.

With U2A U8C, the yeast fitness is 1.01.

Regarding U2A C33A C34U G56A, the yeast fitness worked out at 0.542.

As for U2A C29A A42G C49U U54A C60G G68A, the yeast fitness was at most 0.5.

With U2C A15C U19C C22G U59C C60G, the yeast fitness was at most 0.5.

With U2A C5A G52C, the yeast fitness was at most 0.5.

U2A G9A C33A G68A: the yeast fitness is at most 0.5.

U2A G56A: the yeast fitness was determined as 0.898.

Consider U2A G48A G50C U59C C60A, for which the yeast fitness is at most 0.5.

With U2A G48C G50A, the yeast fitness is 0.732.

As for U2A C11U G23A C29G, the yeast fitness was 0.527.

Take U2A G9C U16G U32G G52A G63C: the yeast fitness was at most 0.5.

U2A C11U A69U: the yeast fitness was determined as 0.648.

For U2C A15U U16A, the yeast fitness worked out at 0.62.

Take U2A C24U U47C C60U: the yeast fitness was at most 0.5.

Turning to U2A U13A A20C G44C C66U, the yeast fitness is at most 0.5.

In the case of U2C A15C C29U, the yeast fitness was at most 0.5.

Turning to U2C C4U U47A, the yeast fitness was 0.525.

Regarding U2A C46A, the yeast fitness turned out to be 1.03.

As to U2A C46U, the yeast fitness was 1.06.

For the variant U2A C34G A36G A43U, the yeast fitness is at most 0.5.

U2A U19G A70U: the yeast fitness is 0.68.

U2A C31A A40U U53G G56C C62G: the yeast fitness was at most 0.5.

Regarding U2C A57U C62U U64C, the yeast fitness was at most 0.5.

With U2A C5U G38A C55A, the yeast fitness was at most 0.5.

For U2C C4U C62U, the yeast fitness came to 0.698.

On to U2A G10A U35C, for which the yeast fitness was at most 0.5.

Take U2A G23C C27U C31G A42C C61U: the yeast fitness is at most 0.5.

For the variant U2A U28C C49U C62G, the yeast fitness is at most 0.5.

Turning to U2C A14U A15G C30U C34U G51C C55U, the yeast fitness turned out to be 0.596.

For the variant U2A U28A C55G, the yeast fitness was at most 0.5.

As for U2C A14G C31G G58A, the yeast fitness was at most 0.5.

With U2C A57U G67C, the yeast fitness came out at 0.562.

On to U2A G41C G50C, for which the yeast fitness is at most 0.5.

U2A G9C U35A A36G: the yeast fitness is at most 0.5.

Take U2C A14C U19A: the yeast fitness amounted to 0.595.

Regarding U2C C5A C24A, the yeast fitness is at most 0.5.

On to U2A U47A, for which the yeast fitness was found to be 0.851.

For the variant U2A C11G C34U A42U C49G, the yeast fitness was determined as 0.788.

For U2C A36U A65C, the yeast fitness was at most 0.5.

In the case of U2A C5A A21C, the yeast fitness was at most 0.5.

Consider U2A C24U C29U C33U C34G A42U G58A, for which the yeast fitness was 0.56.

In the case of U2A C66G, the yeast fitness was determined as 0.715.

Turning to U2A C66U, the yeast fitness is 0.739.

As for U2A C11G C34G U64G, the yeast fitness was at most 0.5.

On to U2A C5G C24U C30G G68A, for which the yeast fitness was at most 0.5.

Regarding U2C A20U C62U, the yeast fitness is 0.571.

As for U2A U28A A37C G58C A69G, the yeast fitness was at most 0.5.

U2A A57U G68C: the yeast fitness was at most 0.5.

Regarding U2A G67U, the yeast fitness turned out to be 0.824.

For the variant U2A C11A C46U C49U, the yeast fitness is at most 0.5.

Source of the values: the RNAGym collection of RNA variant scans (doi:10.1126/science.aae0568).
